Only some compounds are listed: those with a hit (about 1.6% of all), similar ones and a draw of the others.
MT1-MMP act inh: blockers of MT1-MMP proenzyme processing, primary screen, HT1080 RFP-PRO-GFP cells, GFP/RFP fluorescence. Matrix metalloproteinase-14 (Homo sapiens), P50281. GFP/RFP ratio fluorescence, overnight; percent of plate control window, DMSO zero. GFP/RFP ratio change, % at 20 µM. 360,000 compounds, 0.061% hits;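 active = GFP/RFP ratio change of at least 30% with cell ATP level not reduced by more than half and red fluorescence within 50% of control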
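Assay system: HT1080 RFP-PRO-GFP cells. Benchmarks: DMSO vehicle wells and RFP-L50D-GFP reporter cell wells. Times: overnight cell settling, then overnight compound exposure, 37 °C, 5% CO2. Compound: 20 µM single dose, 1% DMSO. Read-out basis: GFP/RFP fluorescence ratio.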
ADAM17 inh: ADAM17 inhibitors, primary screen, biochemical, QFRET. AID 720648, 2013. Disintegrin and metalloproteinase domain-containing protein 17 (Homo sapiens), P78536. 370,000 compounds, 0.83% hits. inhibition, % at 6.95 µM. recombinant ADAM17, EDANS/DABCYL FRET peptide cleavage;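 active = inhibition above the mean of compounds lying between control limits plus 3 SD, set per campaign, cut at about 8.5% in these data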;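 also: 0% = DMSO-only wells as the low control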
Target sequence (P78536 215-824 limits assumed): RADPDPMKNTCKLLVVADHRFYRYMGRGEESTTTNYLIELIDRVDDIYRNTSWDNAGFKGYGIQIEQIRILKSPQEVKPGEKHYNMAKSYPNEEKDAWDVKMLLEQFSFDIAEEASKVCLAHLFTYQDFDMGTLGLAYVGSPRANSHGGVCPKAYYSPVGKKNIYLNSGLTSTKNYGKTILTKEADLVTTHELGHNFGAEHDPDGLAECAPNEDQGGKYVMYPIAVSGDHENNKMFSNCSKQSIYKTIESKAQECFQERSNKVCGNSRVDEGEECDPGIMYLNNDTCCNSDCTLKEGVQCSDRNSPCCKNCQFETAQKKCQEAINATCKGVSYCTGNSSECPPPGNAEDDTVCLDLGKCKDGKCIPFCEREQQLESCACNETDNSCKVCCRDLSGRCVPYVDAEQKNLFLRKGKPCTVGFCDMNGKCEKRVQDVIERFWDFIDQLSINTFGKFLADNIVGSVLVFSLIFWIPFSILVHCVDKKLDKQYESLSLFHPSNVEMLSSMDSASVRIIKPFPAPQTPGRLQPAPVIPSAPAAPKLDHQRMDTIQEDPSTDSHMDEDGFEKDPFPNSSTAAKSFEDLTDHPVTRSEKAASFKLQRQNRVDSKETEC
DDE Tn6 FP inh: inhibitors of Tn6 peptide binding to fibrin DD(E), primary screen, biochemical, fluorescence polarization, human fibrin, Tn6 probe; 370,000 compounds, 0.21% hits; inhibition, % at 8.3 µM; Fibrin DD(E) TRITC-Tn6 fluorescence polarization displacement; AID 720509, 2013;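 active = inhibition above a per-campaign cutoff: mean of compounds within control limits plus 3 SD, cut at about 15% in these data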;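 also: 0% = median of all compound wells on the plate and 100% = blocking peptide control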
ADAM10 inh: human ADAM10 inhibitors, primary screen, biochemical, QFRET, HTS; Disintegrin and metalloproteinase domain-containing protein 10 (Homo sapiens), O14672; recombinant ADAM10, EDANS/DABCYL FRET peptide cleavage, 3 h; inhibition, % at 7 µM; 370,000 compounds, 0.62% hits; AID 720582, 2013;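 active = inhibition above a per-campaign cutoff equal to the mean of compounds falling between control-based bounds plus 3 SD, cut at about 20% in these data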;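 also: 0% = DMSO wells while the 100% control is not disclosed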
DDE Tn7 FP inh: inhibitors of Tn7 peptide binding to fibrin DD(E), primary screen, biochemical, fluorescence polarization, human fibrin, Tn7 probe | Fibrinogen beta chain (Homo sapiens), P02675 | FP displacement of FITC-Tn7 peptide from fibrin DD(E); 0% = median of compound wells per plate | inhibition, % at 8.3 µM | 370,000 compounds, 0.13% hits;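 active = inhibition above the mean of compounds falling within the control limits plus 3 SD of them, cut at about 14% in these data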;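 also: 0% = plate median of compound wells and 100% = 10 µM Aha-Tn7 peptide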
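Assay system: human fibrin DD(E) protein / Input: 2 µM fibrin DD(E) / Benchmarks: high control of 10 µM Aha-Tn7 peptide / Measured by: fluorescence polarization of the labelled Tn7 tracer / Medium: Tris buffer with calcium and detergent, pH 7.8 / Timing: 10 min compound pre-incubation, 3 h probe incubation at room temperature / Repeats: one replicate per compound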
ADAM10 ctr: ADAM10 inhibitors, counter-screen for ADAM17 exosite inhibitor project, biochemical, FRET, human ADAM10; shares compounds with ADAM17 inh; recombinant ADAM10, EDANS/DABCYL FRET peptide cleavage, 3 h; inhibition, % at 6.95 µM; 2,900 compounds, 47% hits; AID 743256, 2014;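 active = mean inhibition over the triplicate runs exceeds the activity threshold set in the earlier primary screen, cut at about 20% in these data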;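 also: 0% = DMSO wells and 100% = marimastat wells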
ADAM17 confirm: ADAM17 inhibitors, hit retest, confirmation, biochemical, QFRET peptide cleavage; shares compounds with ADAM17 inh; inhibition, % at 6.95 µM; AID 743257, 2014; 2,900 compounds, 65% hits; recombinant ADAM17, EDANS/DABCYL QFRET peptide cleavage;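 active = mean inhibition across replicates above the hit cutoff set in the primary screen, cut at about 8.5% in these data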;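 also: 0% = DMSO wells and 100% = marimastat wells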
An asterisk follows results filed as active.

c1cncc(-c2ccc3ncnc(NCc4ccc5c(c4)OCO5)c3c2)c1 was read as MT1-MMP act inh -11, ADAM17 inh -1, DDE Tn6 FP inh -4, ADAM10 inh -8 and DDE Tn7 FP inh 2.
For C[C@@H]1CN([C@H](C)CO)C(=O)c2cc(Br)cnc2O[C@H]1CN(C)C(=O)c1ccc(F)cc1 the results were ADAM17 inh 2, DDE Tn6 FP inh -5, ADAM10 inh 5 and DDE Tn7 FP inh 5.
CN(Cc1ccccc1)C(=O)c1cccc(NC(=O)Cc2ccc(NC(=O)C3CCCN(C(=O)c4ccccc4)C3)cc2)c1 (configuration not stated) was read as MT1-MMP act inh -4, ADAM17 inh 11*, DDE Tn6 FP inh 0, ADAM10 inh 10, DDE Tn7 FP inh 2, ADAM10 ctr -7 and ADAM17 confirm -2.
Screening COC(=O)c1ccc2[nH]c(C3(O)CCCCC3)c(C)c2c1 returned MT1-MMP act inh 4, ADAM17 inh 11*, DDE Tn6 FP inh -5, ADAM10 inh 2, DDE Tn7 FP inh -8, ADAM10 ctr -16 and ADAM17 confirm 3.
`CC(C)c1ccc(S(=O)(=O)N2CCN(C(=S)NCc3ccco3)CC2)cc1` gave MT1-MMP act inh -4, ADAM17 inh 9.5*, DDE Tn6 FP inh -1, ADAM10 inh 5, DDE Tn7 FP inh -6, ADAM10 ctr 28* and ADAM17 confirm 17*.
Screening COc1ccc(NC(=O)CN2CCCC2c2cccs2)cc1S(=O)(=O)N1CCCCC1 (configuration not stated) returned MT1-MMP act inh 9, ADAM17 inh 9.5*, DDE Tn6 FP inh 5, ADAM10 inh 18, DDE Tn7 FP inh 3, ADAM10 ctr 3 and ADAM17 confirm 1.
CC1=Nc2cc(C(=O)NCCN3CCOCC3)ccc2Sc2c(C)ccc(C)c21 was read as MT1-MMP act inh -2, ADAM17 inh 9.3*, DDE Tn6 FP inh -9, ADAM10 inh 1, DDE Tn7 FP inh 1, ADAM10 ctr -15 and ADAM17 confirm 0.
`CC(C)(C)NS(=O)(=O)c1ccc(CCC(=O)NCc2ccccn2)cc1` gave MT1-MMP act inh -3, ADAM17 inh -4, DDE Tn6 FP inh -1, ADAM10 inh -3 and DDE Tn7 FP inh 9.
`CC(Oc1ccc(F)cc1)C(=O)Nc1cccc(S(=O)(=O)N(C)c2ccccc2)c1` (configuration not stated) gave MT1-MMP act inh 0, ADAM17 inh 4, DDE Tn6 FP inh 4, ADAM10 inh 3 and DDE Tn7 FP inh 4.
COC(=O)c1cc(-c2ccc3ccccc3c2)c(=O)n2c1CCC2 was read as ADAM17 inh -161, DDE Tn6 FP inh -5, ADAM10 inh inactive and DDE Tn7 FP inh 1.
`COc1cc(/C=C/c2ccc3cccc([N+](=O)[O-])c3n2)ccc1OCC(=O)O` gave MT1-MMP act inh 0, ADAM17 inh -1, DDE Tn6 FP inh -3, ADAM10 inh -4 and DDE Tn7 FP inh 1.
Screening CN(Cc1ccccc1)S(=O)(=O)c1ccc(NC(=O)C2CCCCC2C(=O)O)cc1 (configuration not stated) returned MT1-MMP act inh 3, ADAM17 inh -4, DDE Tn6 FP inh -1, ADAM10 inh -16 and DDE Tn7 FP inh -2.
`CN(C)c1ccc(CN(CC2CCCO2)C(=O)c2cc3ccccc3o2)cc1` (configuration not stated) gave MT1-MMP act inh -5, ADAM17 inh 1, DDE Tn6 FP inh 0, ADAM10 inh 4 and DDE Tn7 FP inh -8.
`COc1cccc(C(=O)N/N=C/c2ccc(OC3CSC3)cc2)c1` gave MT1-MMP act inh 6, ADAM17 inh 9.2*, DDE Tn6 FP inh 2, ADAM10 inh 12, DDE Tn7 FP inh -6, ADAM10 ctr -3 and ADAM17 confirm -1.
Screening O=C(N[C@H]1C/C=C\C[C@H](CC(=O)N(CCO)Cc2ccccc2)C(=O)N[C@H](Cc2c[nH]c3ccccc23)COC1=O)OCC1c2ccccc2-c2ccccc21 returned MT1-MMP act inh 4, ADAM17 inh 4, DDE Tn6 FP inh 5, ADAM10 inh 10 and DDE Tn7 FP inh 1.
C=CCN(CC#Cc1ccccc1)CC=C was read as ADAM17 inh 0, DDE Tn6 FP inh -4, ADAM10 inh -1 and DDE Tn7 FP inh 0.
`CCOc1ccc(NC(=O)CC2SC(=O)N(c3ccccc3)C2=O)cc1` (configuration not stated) gave MT1-MMP act inh -1, ADAM17 inh 9.6*, DDE Tn6 FP inh -3, ADAM10 inh 15, DDE Tn7 FP inh -2, ADAM10 ctr 14 and ADAM17 confirm 41*.
`O=C(CSc1nc2ccccc2c(=O)n1-c1ccc(F)cc1)Nc1ccc(Cl)c(S(=O)(=O)N2CCOCC2)c1` gave MT1-MMP act inh 5, ADAM17 inh 7, DDE Tn6 FP inh 4, ADAM10 inh 14 and DDE Tn7 FP inh 3.
O=C(Nc1nc(-c2ccccc2)cs1)C1COc2ccccc2O1 (configuration not stated) was read as MT1-MMP act inh 3, ADAM17 inh 14*, DDE Tn6 FP inh 3, ADAM10 inh 12, DDE Tn7 FP inh -10, ADAM10 ctr 44* and ADAM17 confirm 14*.
Screening COc1ccc(Cl)cc1NC(=O)c1nnn(CC(=O)Nc2ccc(C)c(C)c2)c1N returned MT1-MMP act inh 3, ADAM17 inh 11*, DDE Tn6 FP inh 7, ADAM10 inh 8, DDE Tn7 FP inh -5, ADAM10 ctr -6 and ADAM17 confirm 2.
For Nc1nc(Nc2cccc(C(F)(F)F)c2)nc(C(F)(F)F)n1 the results were MT1-MMP act inh -16, ADAM17 inh 15*, DDE Tn6 FP inh -10, ADAM10 inh 17, DDE Tn7 FP inh -6, ADAM10 ctr 23* and ADAM17 confirm 16*.
